In the library only some 1.9% were active in any assay of this set; here they are far more common.
aDG glyco act = activators of alpha-DG glycosylation, primary screen, uHTS, Pro5-aDG cells, AlphaScreen; AID 624168, 2012; 360,000 compounds, 0.22% hits; activation, % at 10 µM; alpha-DG glycosylation AlphaScreen (IIH6); 0% Pro5, 100% B10-LARGE cell signal;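 active = activation of at least 8% versus controls, or a plate z-score of at least 8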;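 note: Pro5 are CHO cells carrying HIG-tagged alpha-DG that lacks glycosylation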
bovine MsrA act = bovine MsrA enzyme activators, primary screen, biochemical, absorbance, HTS. Methionine sulfoxide reductase A (Bos taurus). purified bovine MsrA, absorbance read-out. activation, % at 10.6 µM. 360,000 compounds, 0.3% hits. AID 602163, 2012; in the data active = activation above about 7.5%;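 note: 0% = vehicle and 100% = reference activator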
Vif imaging = HIV Vif self-association inhibitors, primary screen, imaging, HEK293T, single point; HEK293T cells, Vif self-association by quenched fluorescence, 24 h; inhibition, % at 7.49 µM; 340,000 compounds, 0.35% hits; AID 602346, 2012; in the data active = inhibition above about 50%, passing the limit was not always enough
UCH37 inh = inhibitors of human UCH37 deubiquitinase, primary screen, biochemical, Ub-AMC cleavage, fluorescence | 330,000 compounds, 0.33% hits | inhibition, % (test concentration not listed) | purified proteasome/UCH37;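 active = mean inhibition over replicate wells above about 20%, limit read from the data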;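 note: 0% = compound-free wells with enzyme and 100% = wells lacking proteasome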
Target sequence (Q9Y5K5 whole entry, looked up): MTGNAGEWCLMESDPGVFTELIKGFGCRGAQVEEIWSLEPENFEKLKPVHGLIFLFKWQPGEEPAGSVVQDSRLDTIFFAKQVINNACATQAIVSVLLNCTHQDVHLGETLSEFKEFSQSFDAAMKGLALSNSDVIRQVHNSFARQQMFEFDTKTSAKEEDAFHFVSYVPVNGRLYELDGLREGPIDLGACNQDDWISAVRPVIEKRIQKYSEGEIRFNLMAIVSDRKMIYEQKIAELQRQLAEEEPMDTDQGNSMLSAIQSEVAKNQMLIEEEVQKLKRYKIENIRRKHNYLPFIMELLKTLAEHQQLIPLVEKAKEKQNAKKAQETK
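assay system = human UCH37 enzyme supplied as purified proteasome complex | amount = proteasome at 0.15 nM in the dispensed enzyme solution | schedule = 30 min compound-proteasome preincubation then 25 min substrate reaction, room temperature | measured by = fluorescence, ex 355 nm, em 460 nm | benchmarks = no-proteasome wells (full inhibition) and compound-free wells (no inhibition)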
N-glyco inh = increase of ERlucT glycosylation luciferase signal, primary screen, N-linked glycosylation inhibitor project, D54 ERlucT cells, luminescence, set 2; D54 ERlucT glycosylation luciferase reporter, 24 h; percent of 100 nM tunicamycin response; reporter increase, % at 12.5 µM; 360,000 compounds, 0.23% hits; AID 588692, 2011;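 active = mean luciferase reporter signal, scaled so untreated is 0 and the glycosylation-blocking control 100, at or above a set limit in every replicate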;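 note: luciferase carries N-glycosylation sites so blocking glycosylation raises the light; 0% = median of neutral control wells and 100% = median of 100 nM tunicamycin wells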
MsrA inhibitor = bovine MsrA enzyme inhibitors, primary screen, biochemical, absorbance, HTS; Methionine sulfoxide reductase A (Bos taurus); purified bovine MsrA, absorbance read-out; inhibition, % at 15.5 µM; 360,000 compounds, 0.75% hits; AID 651718, 2012; in the data active = inhibition above about 4.5%;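 note: 0% = vehicle wells with enzyme and 100% = reference inhibitor wells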
MsrA activ conf = bovine MsrA activators, retest, confirmation, biochemical, absorbance, HTS; activation, % at 10.6 µM; purified bovine MsrA, absorbance read-out; 1,000 compounds, 12% hits; shares compounds with bovine MsrA act; AID 602270, 2012; in the data active = activation above about 4%;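 note: enzyme coupled to thioredoxin and thioredoxin reductase with NADPH; 0% = vehicle wells and 100% = reference activator wells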
An asterisk follows results filed as active; ? = inconclusive; . = no result shown.

SMILES | aDG glyco act | bovine MsrA act | Vif imaging | UCH37 inh | N-glyco inh | MsrA inhibitor | MsrA activ conf
CCC(C)(C)n1nnnc1CN(Cc1cccs1)Cc1cc2cc(OC)ccc2[nH]c1=O | 0 | 7.7* | 5 | -15 | 0 | 1 | -3
O=C(NN=Cc1ccccc1OC(F)F)c1ccc(NS(=O)(=O)c2cccs2)cc1 | 0 | 1 | 11 | -5 | -1 | 3 | .
CC(=NNc1cccc2cccnc12)c1ccccc1O | . | . | . | 6 | . | . | .
O=S(=O)(NCCc1ccccc1)c1cccc(S(=O)(=O)N2CCOCC2)c1 | 0 | -12 | . | -1 | -2 | 0 | .
c1ccc(-c2nc(NC3CC3)nc(-n3ccnc3)n2)cc1 | 2 | 14* | 17 | -1 | 6 | 0 | -2
Cc1ccc(S(=O)(=O)c2nc(-c3ccccc3Cl)oc2N(C)C)cc1 | 0 | -1 | -6 | -9 | 14 | 1 | .
COc1ccc(C(CNC(=O)c2cccc(N(C)C)c2)N2CCCC2)cc1 (stereo unspecified) | 0 | 9.0* | 22 | -17 | -8 | 2 | 0
CCOC(=O)C1=C(CSc2nc3c(cc2C#N)CN(C)CC3)OC(N)=C(C#N)C1c1ccc(Cl)cc1 (stereo unspecified) | 0 | 9.6* | 6 | -18 | 1 | 0 | -2
Nn1cnnc1N/N=C/c1ccc(Cl)c([N+](=O)[O-])c1 | 0 | 18* | -1 | . | 7 | 1 | 1
CCOC(=O)c1sc(=S)n(-c2ccccc2OC)c1N | 0 | 8.4* | -5 | 12 | 1 | 3 | -6
CCOC(=O)c1cnc(Nc2nc3ccccc3o2)nc1CSc1nnc(C)s1 | 0 | 15* | 9 | 5 | -1 | 1 | 1
CC(=NNC(=O)c1ccc(O)cc1O)c1cccnc1 | . | . | . | 8 | . | . | .
CC(=NOCC(=O)OCC(=O)NC(=O)c1ccccc1)c1ccc2c(c1)OCO2 | . | . | . | 4 | . | . | .
COC(=O)c1ccccc1S(=O)(=O)N1CCC(c2nc3ccccc3o2)CC1 | 0 | 12* | . | 5 | 1 | 0 | -2
CC(=O)Nc1cccc(C(C)=NNC(=O)c2ccc(NS(=O)(=O)c3cccs3)cc2)c1 | . | . | . | 7 | . | . | .
CC(OC(=O)c1cccc(S(=O)(=O)N2CCCCC2)c1)C(=O)NC1CCCCC1C (stereo unspecified) | 1 | 21* | -6 | 0 | 0 | -1 | 0
Cc1ccc(S(=O)(=O)Oc2ccc(C=NNC(=O)c3nn(C)cc3Cl)cc2)cc1 | . | . | . | 1 | . | . | .
Cc1cc(Cl)ccc1OCc1n[nH]c(=S)n1C1CCCCC1 | 0 | 8.6* | -8 | 0 | 0 | 0 | 0
CC(C)(C)c1ccc(C=NNC(=O)Cc2c[nH]c3ccccc23)cc1 | . | . | . | 1 | . | . | .
COC(=O)c1ccc(-c2ccc(/C=N/NC(=O)CC3(C)OCCCO3)o2)cc1 | 0 | -4 | -2 | . | 2 | 2 | .
O=C(Nc1cccc([N+](=O)[O-])c1)c1ccc([N+](=O)[O-])o1 | 1 | 9.8* | 5 | . | ? | 2 | 5.7*
CCOC(=O)C(=NNc1cc(Cl)ccc1Cl)N1CCOCC1 | . | . | . | 5 | . | . | .
Cc1c2cnn(CC(=O)NCc3ccccn3)c(=O)c2c(C)n1Cc1ccccc1 | 0 | 11* | -9 | 3 | -2 | 1 | -1
COc1ccc(C(=O)c2ccc(Cl)cc2)cc1 | 0 | -1 | 5 | 6 | 0 | 2 | .
O=C(Cn1cc(C(F)(F)F)ccc1=O)NN=Cc1cccc(Cl)c1Cl | . | . | . | -2 | . | . | .
Cc1nnc(NN=CC2CC=CCC2)[nH]c1=O (stereo unspecified) | . | . | . | 4 | . | . | .
CSc1cccc(N2C(=O)C3CCCN3C2=S)c1 (stereo unspecified) | 0 | 8.1* | -2 | . | 0 | -1 | 1
O=C(NC(=S)Nc1ccc(Cl)cc1)c1ccccc1 | 0 | -3 | . | 2 | 2 | 1 | .
